20 compounds from ChEMBL document CHEMBL1145827, “Structure-activity relationship comparison of (S)-2beta-substituted 3alpha-(bis[4-fluorophenyl]methoxy)tropanes and (R)-2beta-substituted 3beta-(3,4-dichlorophenyl)tropanes at the dopamine transporter” (J Med Chem, 2003) can be followed below.

The target of experiment [1] is T1, Sodium-dependent dopamine transporter (Rattus norvegicus, UniProt P23977). The experiment in a line: In vitro dopamine transporter binding affinity using [3H]WIN-35428 as radioligand was determined.
T1 sequence (P23977 whole entry): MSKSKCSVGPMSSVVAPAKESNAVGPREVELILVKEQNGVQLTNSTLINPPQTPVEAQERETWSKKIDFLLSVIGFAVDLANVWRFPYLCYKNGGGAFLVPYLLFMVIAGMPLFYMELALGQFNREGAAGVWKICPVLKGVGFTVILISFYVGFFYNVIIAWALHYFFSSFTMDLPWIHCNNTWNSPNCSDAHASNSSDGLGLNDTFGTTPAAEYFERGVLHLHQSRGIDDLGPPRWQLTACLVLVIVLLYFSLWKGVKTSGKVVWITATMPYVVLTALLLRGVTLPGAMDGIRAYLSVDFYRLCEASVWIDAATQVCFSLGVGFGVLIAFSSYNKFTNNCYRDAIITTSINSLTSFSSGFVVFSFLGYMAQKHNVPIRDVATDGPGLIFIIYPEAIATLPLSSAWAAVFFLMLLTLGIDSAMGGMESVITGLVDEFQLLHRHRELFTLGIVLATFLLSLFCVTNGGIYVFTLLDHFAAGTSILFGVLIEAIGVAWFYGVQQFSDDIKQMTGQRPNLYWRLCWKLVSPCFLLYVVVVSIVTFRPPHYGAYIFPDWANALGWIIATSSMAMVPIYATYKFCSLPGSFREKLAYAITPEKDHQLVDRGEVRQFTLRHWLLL
For experiment [2], the target named is T1, Sodium-dependent dopamine transporter. The experiment in a line: In vitro potency for inhibiting [3H]- dopamine uptake was determined. It is filed as functional. The essentials: (§1)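 [3H]Dopamine uptake inhibition in rat brain synaptosomes, reported as IC50.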
In experiment [3] the target is Norepinephrine transporter (Rattus norvegicus, UniProt Q9WTR4). The experiment in a line: Binding affinity towards norepinephrine transporter using [3H]nisoxetine as radioligand was determined. The essentials:
(§2)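 Radioligand displacement binding for SERT, NET and muscarinic receptors. Ki from at least three independent experiments, each run in triplicate.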

Experiment [4] addresses T1, Sodium-dependent dopamine transporter. The experiment in a line: In vitro potency for inhibiting [3H]- dopamine uptake in rat brain was determined. The experiment is classed as functional, tissue-based. The essentials:
as §1

Experiment [5] has the same target. The experiment in a line: Binding affinity towards dopamine transporter. Summed up:
(§3)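 Rat brain DAT, radioligand displacement with [3H]WIN 35,428. Ki from at least three independent experiments, each run in triplicate.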

The target of experiment [6] is T2, Muscarinic acetylcholine receptor M1 (Rattus norvegicus, UniProt P08482).
T2 sequence (P08482 whole entry): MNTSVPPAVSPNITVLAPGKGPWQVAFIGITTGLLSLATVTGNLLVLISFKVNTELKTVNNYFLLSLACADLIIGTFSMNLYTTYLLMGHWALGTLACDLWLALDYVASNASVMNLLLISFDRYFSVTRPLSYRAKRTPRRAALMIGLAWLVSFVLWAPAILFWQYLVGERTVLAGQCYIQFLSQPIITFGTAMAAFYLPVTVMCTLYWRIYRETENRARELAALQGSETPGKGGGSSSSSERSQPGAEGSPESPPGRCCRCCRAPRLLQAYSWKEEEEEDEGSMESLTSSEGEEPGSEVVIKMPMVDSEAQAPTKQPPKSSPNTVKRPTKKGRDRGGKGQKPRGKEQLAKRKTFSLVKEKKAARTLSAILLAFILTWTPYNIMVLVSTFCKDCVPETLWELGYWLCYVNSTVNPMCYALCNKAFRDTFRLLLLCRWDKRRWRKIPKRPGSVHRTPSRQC
Kind of experiment: Binding affinity towards Muscarinic acetylcholine receptor M1 using [3H]pirenzepine as radioligand was determined. Summed up:
as §2

For experiment [7], the target named is Sodium-dependent serotonin transporter (Rattus norvegicus, UniProt P31652). The experiment in a line: Binding affinity towards serotonin transporter using [3H]citalopram as radioligand was determined. Summed up: as §2
Chain of Sodium-dependent serotonin transporter (P31652 whole entry): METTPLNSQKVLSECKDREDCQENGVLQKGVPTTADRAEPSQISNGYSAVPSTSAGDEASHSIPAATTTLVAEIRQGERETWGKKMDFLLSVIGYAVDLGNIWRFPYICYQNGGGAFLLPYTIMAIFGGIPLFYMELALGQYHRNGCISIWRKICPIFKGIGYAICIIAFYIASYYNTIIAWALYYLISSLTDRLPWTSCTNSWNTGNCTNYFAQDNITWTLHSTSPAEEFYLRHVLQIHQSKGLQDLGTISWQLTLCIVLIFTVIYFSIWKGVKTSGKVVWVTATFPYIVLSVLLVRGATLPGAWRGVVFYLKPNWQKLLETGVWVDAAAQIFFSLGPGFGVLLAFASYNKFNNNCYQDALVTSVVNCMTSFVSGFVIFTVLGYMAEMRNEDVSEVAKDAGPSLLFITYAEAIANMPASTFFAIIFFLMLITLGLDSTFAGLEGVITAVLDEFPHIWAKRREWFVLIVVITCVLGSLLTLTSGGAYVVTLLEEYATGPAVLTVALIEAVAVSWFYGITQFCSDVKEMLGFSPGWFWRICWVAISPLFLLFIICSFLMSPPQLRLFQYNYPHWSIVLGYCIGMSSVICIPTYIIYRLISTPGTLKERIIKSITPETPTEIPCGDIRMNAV
Experiment [8] addresses T1, Sodium-dependent dopamine transporter. Kind of experiment: In vitro inhibitory activity of dopamine transporter using [3H]WIN-35428 as radioligand was determined. Summed up: as §3

What is called Ki is the dissociation constant of the complex between target and ligand, obtained from inhibition or displacement. The term IC50 denotes the concentration needed to halve the response being measured. High values mean lower potency, low ones higher potency.

Chain of Norepinephrine transporter (Q9WTR4 whole entry): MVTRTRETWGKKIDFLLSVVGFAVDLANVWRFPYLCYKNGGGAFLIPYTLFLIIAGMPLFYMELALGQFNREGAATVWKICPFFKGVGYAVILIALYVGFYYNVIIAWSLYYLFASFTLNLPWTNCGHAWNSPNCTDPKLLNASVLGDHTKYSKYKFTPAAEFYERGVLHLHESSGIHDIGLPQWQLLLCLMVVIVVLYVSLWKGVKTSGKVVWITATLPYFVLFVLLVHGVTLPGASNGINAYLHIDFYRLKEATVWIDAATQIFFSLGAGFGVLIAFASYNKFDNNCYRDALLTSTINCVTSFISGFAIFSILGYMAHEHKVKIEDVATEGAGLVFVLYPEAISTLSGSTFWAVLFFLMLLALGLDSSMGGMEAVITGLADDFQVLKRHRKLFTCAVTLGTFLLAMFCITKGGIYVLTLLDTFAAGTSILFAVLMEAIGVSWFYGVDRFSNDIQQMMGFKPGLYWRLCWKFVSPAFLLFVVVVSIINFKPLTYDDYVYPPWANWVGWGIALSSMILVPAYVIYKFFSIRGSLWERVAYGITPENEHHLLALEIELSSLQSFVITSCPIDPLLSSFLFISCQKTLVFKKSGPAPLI

Compound `CN1C2CCC1[C@@H](C(=O)OCCc1ccc(N)c(I)c1)[C@@H](OC(c1ccc(F)cc1)c1ccc(F)cc1)C2` (some centres undefined) displayed an inhibition constant (Ki) in experiment [1] of 42.3 nM.

The compound `COC(=O)[C@@H]1C2CCC(C[C@@H]1OC(c1ccc(F)cc1)c1ccc(F)cc1)N2C` (some centres undefined) came in with an IC50 in experiment [2] of 1.5 nM.

Compound `CN1C2CCC1[C@@H](C(=O)OCc1ccccc1)[C@@H](OC(c1ccc(F)cc1)c1ccc(F)cc1)C2` (some centres undefined) yielded an IC50 in experiment [2] of 2.2 nM. The same compound displayed a Ki in experiment [1] of 48.4 nM.

Consider `CCOC(=O)[C@@H]1C2CCC(C[C@@H]1OC(c1ccc(F)cc1)c1ccc(F)cc1)N2C` (some centres undefined), for which 1.8 nM corresponded to half-maximal inhibition in experiment [2] (IC50). For the same compound, the inhibition constant (Ki) in experiment [1] is 16.4 nM; in experiment [3], 629 nM.

Consider `CN1C2CCC1[C@@H](C(=O)OCCc1ccccc1)[C@@H](c1ccc(Cl)c(Cl)c1)C2` (some centres undefined), for which inhibition in experiment [4] was half-maximal at 3.2 nM (IC50). Besides, the Ki in experiment [1] came to 10.9 nM; in experiment [5], 100 nM.

For the compound `CN1C2CCC1[C@@H](C(=O)OCc1ccccc1)[C@@H](c1ccc(Cl)c(Cl)c1)C2` (some centres undefined), the midpoint of inhibition in experiment [4], the IC50, lay at 19 nM. Further, the Ki in experiment [1] came out at 34.7 nM; in experiment [5], 100 nM.

As to `CCOC(=O)[C@@H]1C2CCC(C[C@@H]1c1ccc(Cl)c(Cl)c1)N2C` (some centres undefined), the 50% inhibitory concentration (IC50) in experiment [4] turned out to be 1.9 nM. In addition, the Ki in experiment [1] was found to be 5.54 nM; in experiment [5] it was 100 nM.

Consider `CC(C)OC(=O)[C@@H]1C2CCC(C[C@@H]1c1ccc(Cl)c(Cl)c1)N2C` (some centres undefined), for which half-maximal inhibition in experiment [4] (IC50) required 2.7 nM. Besides, the Ki in experiment [1] was determined as 17.9 nM; in experiment [5] it was 100 nM.

Compound `COC(=O)[C@@H]1C2CCC(C[C@@H]1c1ccc(Cl)c(Cl)c1)N2C` (some centres undefined) gave an IC50 in experiment [4] of 1.4 nM. Besides, the Ki in experiment [1] stood at 6.3 nM; in experiment [5], 100 nM; in experiment [6] it was 3140 nM; in experiment [3], 15.8 nM; in experiment [7], 1.46 nM.

In experiment [8], `CN1C2CCC1[C@@H](C(=O)OCCc1ccc(N=[N+]=[N-])c(I)c1)[C@@H](OC(c1ccc(F)cc1)c1ccc(F)cc1)C2` (some centres undefined) displayed a half-maximal inhibitory concentration (IC50) of 210 nM.

With `CN1C2CCC1[C@@H](C(=O)OCCc1ccccc1)[C@@H](OC(c1ccc(F)cc1)c1ccc(F)cc1)C2` (some centres undefined), the 50% inhibitory concentration (IC50) in experiment [2] was determined as 2.6 nM. In addition, the affinity in experiment [1] corresponds to a Ki of 36.7 nM.

On to `CN1C2CCC1[C@@H](C(=O)OCCc1ccc([N+](=O)[O-])cc1)[C@@H](OC(c1ccc(F)cc1)c1ccc(F)cc1)C2` (some centres undefined), for which it took 3.3 nM to reach half-maximal inhibition in experiment [2] (IC50). In experiment [1], the affinity, expressed as Ki, was 97.7 nM.

The compound `CN1C2CCC1[C@@H](C(=O)OCCc1ccc(N)cc1)[C@@H](OC(c1ccc(F)cc1)c1ccc(F)cc1)C2` (some centres undefined) gave a 50% inhibitory concentration (IC50) in experiment [2] of 8 nM. The inhibitory constant (Ki) is 36.7 nM in experiment [1], 263 nM in experiment [6], 1340 nM in experiment [3] and 1500 nM in experiment [7].

Take `CN1C2CCC1[C@@H](C(=O)OCCc1ccc(N=C=S)cc1)[C@@H](OC(c1ccc(F)cc1)c1ccc(F)cc1)C2` (some centres undefined): in experiment [8], the IC50 was determined as 537 nM.

For the compound `CC(C)OC(=O)[C@@H]1C2CCC(C[C@@H]1OC(c1ccc(F)cc1)c1ccc(F)cc1)N2C` (some centres undefined), the half-inhibitory concentration (IC50) in experiment [2] came out at 6.2 nM. In experiment [1], the inhibitory constant (Ki) is 30.3 nM.

With `CN1C2CCC1[C@@H](C(=O)OCCc1ccc(N=[N+]=[N-])c(I)c1)[C@@H](c1ccc(Cl)c(Cl)c1)C2` (some centres undefined), the half-maximal inhibitory concentration (IC50) in experiment [8] was 14.5 nM.

Compound `COC(=O)[C@@H]1C2CCC(C[C@@H]1OC(c1ccc(F)cc1)c1ccc(F)cc1)N2C` (single isomer, unassigned; (+)) had an inhibitory constant (Ki) in experiment [3] of 269 nM.

As to `CN1C2CCC1[C@@H](C(=O)OCc1ccccc1)[C@@H](OC(c1ccc(F)cc1)c1ccc(F)cc1)C2` (single isomer, unassigned; (+)), the values for the Ki in experiment [6], in experiment [3] and in experiment [7] were 4380 nM, 2230 nM and 2040 nM, respectively.

Turning to `CN1C2CCC1[C@@H](C(=O)OCCc1ccccc1)[C@@H](OC(c1ccc(F)cc1)c1ccc(F)cc1)C2` (single isomer, unassigned; (+)), the inhibition constant Ki in experiment [6] came out at 354 nM; in experiment [3] it was 1030 nM; in experiment [7] it was 3160 nM.

Turning to `CC(C)OC(=O)[C@@H]1C2CCC(C[C@@H]1OC(c1ccc(F)cc1)c1ccc(F)cc1)N2C` (single isomer, unassigned; (+)), the Ki stood at 2680 nM in experiment [6], 642 nM in experiment [3] and 12000 nM in experiment [7].
